Assay results published in ChEMBL document CHEMBL1134464, “Synthesis, antimalarial activity, biomimetic iron(II) chemistry, and in vivo metabolism of novel, potent C-10-phenoxy derivatives of dihydroartemisinin” (J Med Chem, 2001).

How the values were obtained:
[1] = test system: Mus musculus; assay: In vivo antimalarial activity against Plasmodium berghei; assay type: functional
[2] = test system: Plasmodium falciparum; assay: In vitro antimalarial activity against chloroquine-sensitive Plasmodium falciparum HB3; assay type: functional, organism-based
Method in brief: (§1)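 48-h [3H]hypoxanthine incorporation assay on P. falciparum cultured in human erythrocytes in RPMI 1640 with 25 mM HEPES, 32 mM NaHCO3 and 10% human serum, gassed 3% O2/4% CO2/93% N2. Assay at 2% parasitemia and 0.5% hematocrit, with DMSO stocks diluted in medium, run in triplicate. 0.5 μCi hypoxanthine added after 24 h at 37 °C, then 24 h more. IC50 interpolated from probit of log dose–response.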

[3] = test system: Plasmodium falciparum; assay: In vitro antimalarial activity against chloroquine-resistant Plasmodium falciparum K1; assay type: functional, organism-based; method in brief: as §1
[4] = test system: Plasmodium berghei; assay: In vivo antimalarial activity against Plasmodium berghei
[5] = test system: Mus musculus; assay: In vivo antimalarial activity against Plasmodium yoelii when administered subcutaneously; assay type: functional; conditions: sc
[6] = test system: Mus musculus; assay: In vivo antimalarial activity against Plasmodium berghei when administered perorally; assay type: functional; conditions: po
[7] = test system: Plasmodium yoelii; assay: In vivo antimalarial activity against Plasmodium yoelii when administered subcutaneously; conditions: Mus musculus, sc

Row | Compound | IC50 [2] [nM] | IC50 [3] [nM] | also measured
1 | CO[C@H]1O[C@@H]2O[C@@]3(C)CC[C@H]4[C@H](C)CC[C@@H]([C@H]1C)[C@@]24OO3 [ARTEMETHER] | 3.42 | 4.55 | ED50 [1]: 6.02 mg/kg
2 | C[C@@H]1CC[C@H]2[C@@H](C)C(=O)O[C@@H]3O[C@@]4(C)CC[C@@H]1[C@]32OO4 [ARTEMISININ] | 9.67 | 11.2 | 
3 | C[C@H]1[C@@H](Oc2ccccc2)O[C@@H]2OC3(C)CC[C@H]4[C@H](C)CC[C@@H]1[C@@]24OO3 (single isomer, unassigned) | 3.24 | 3.66 | ED50 [1]: 3.09 mg/kg
4 | COc1ccc(O[C@@H]2O[C@@H]3OC4(C)CC[C@H]5[C@H](C)CC[C@@H]([C@H]2C)[C@@]35OO4)cc1 (single isomer, unassigned) | 3.32 | 3.86 | 
5 | Cc1ccc(O[C@@H]2O[C@@H]3OC4(C)CC[C@H]5[C@H](C)CC[C@@H]([C@H]2C)[C@@]35OO4)cc1 (single isomer, unassigned) | 2.87 | 3.18 | 
6 | C[C@H]1[C@@H](O)O[C@@H]2O[C@@]3(C)CC[C@H]4[C@H](C)CC[C@@H]1[C@@]24OO3 [ARTENIMOL] |  |  | ED50 [4]: 1.95 mg/kg
7 | C[C@H]1[C@H](Oc2ccc(F)cc2)O[C@@H]2OC3(C)CC[C@H]4[C@H](C)CC[C@@H]1[C@@]24OO3 (single isomer, unassigned) | 4.04 | 5.7 | 
8 | C[C@H]1[C@@H](Oc2ccc(C(F)(F)F)cc2)O[C@@H]2OC3(C)CC[C@H]4[C@H](C)CC[C@@H]1[C@@]24OO3 (single isomer, unassigned) | 3.9 | 5.29 | ED90 [5]: 3.1 mg/kg; ED50 [1]: 2.12 mg/kg; ED50 [6]: 2.7 mg/kg; ED90 [6]: 5.4 mg/kg; ED50 [7]: 2.2 mg/kg
9 | Cc1ccc(O[C@H]2O[C@@H]3OC4(C)CC[C@H]5[C@H](C)CC[C@@H]([C@H]2C)[C@@]35OO4)cc1 (single isomer, unassigned) | 3.24 | 3.92 | 
10 | C[C@H]1[C@H](Oc2ccc(C(F)(F)F)cc2)O[C@@H]2OC3(C)CC[C@H]4[C@H](C)CC[C@@H]1[C@@]24OO3 (single isomer, unassigned) | 3.42 | 4.62 | 
11 | C[C@H]1[C@@H](Oc2ccc(F)cc2)O[C@@H]2OC3(C)CC[C@H]4[C@H](C)CC[C@@H]1[C@@]24OO3 (single isomer, unassigned) | 2.88 | 4.58 | 
12 | C[C@H]1[C@H](Oc2ccccc2)O[C@@H]2OC3(C)CC[C@H]4[C@H](C)CC[C@@H]1[C@@]24OO3 (single isomer, unassigned) | 2.61 | 2.97 | 
13 | COc1ccc(O[C@H]2O[C@@H]3OC4(C)CC[C@H]5[C@H](C)CC[C@@H]([C@H]2C)[C@@]35OO4)cc1 (single isomer, unassigned) |  | 4.58 | 
14 | C[C@H]1[C@H](OC(=O)CCC(=O)[O-])O[C@@H]2O[C@@]3(C)CC[C@H]4[C@H](C)CC[C@@H]1[C@@]24OO3.[Na+] [SODIUM ARESUNATE] |  |  | ED90 [5]: 13.5 mg/kg; ED50 [6]: 4 mg/kg; ED90 [6]: 13 mg/kg; ED50 [7]: 3.6 mg/kg
